Reference: BindingDB's records for doi:10.1021/jm00370a001 (1984)
Values belong to the compound of their own block, whether it stands above or below them. Peptide text beside a SMILES is read from it. * marks the point of attachment. Boc = CC(C)(C)OC(=O)*

Assays:
[1] = molecular target: Cytosol aminopeptidase (Sus scrofa) (UniProt P28839); test: Compound was evaluated for the inhibition of Leucine aminopeptidase and the inhibition constant was determined after preincubating the enzyme and inhibitor
Chain of Cytosol aminopeptidase (Sus scrofa) (P28839 whole entry, looked up): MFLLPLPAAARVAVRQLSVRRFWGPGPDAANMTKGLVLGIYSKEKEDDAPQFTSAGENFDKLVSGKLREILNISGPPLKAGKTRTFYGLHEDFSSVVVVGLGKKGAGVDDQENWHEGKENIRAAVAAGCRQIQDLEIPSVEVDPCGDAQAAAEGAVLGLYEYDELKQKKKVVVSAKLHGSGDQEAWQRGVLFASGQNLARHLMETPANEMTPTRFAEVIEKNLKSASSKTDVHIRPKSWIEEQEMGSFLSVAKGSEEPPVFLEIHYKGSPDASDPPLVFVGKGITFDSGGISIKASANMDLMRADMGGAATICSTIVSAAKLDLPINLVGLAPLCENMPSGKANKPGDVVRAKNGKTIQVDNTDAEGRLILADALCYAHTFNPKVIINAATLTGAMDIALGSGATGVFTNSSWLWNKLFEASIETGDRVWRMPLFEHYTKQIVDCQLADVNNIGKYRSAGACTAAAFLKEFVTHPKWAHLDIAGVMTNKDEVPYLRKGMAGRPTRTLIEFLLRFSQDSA

[2] = molecular target: Cytosol aminopeptidase (Sus scrofa) (UniProt P28839); test: as above; remark: listed apart in the source
Cytosol aminopeptidase = Cytosol aminopeptidase (Homo sapiens, UniProt P28838); test: Compound was evaluated for the inhibition of Leucine aminopeptidase and the inhibition constant was determined after preincubating the enzyme and inhibitor
Chain of Cytosol aminopeptidase (P28838 whole entry): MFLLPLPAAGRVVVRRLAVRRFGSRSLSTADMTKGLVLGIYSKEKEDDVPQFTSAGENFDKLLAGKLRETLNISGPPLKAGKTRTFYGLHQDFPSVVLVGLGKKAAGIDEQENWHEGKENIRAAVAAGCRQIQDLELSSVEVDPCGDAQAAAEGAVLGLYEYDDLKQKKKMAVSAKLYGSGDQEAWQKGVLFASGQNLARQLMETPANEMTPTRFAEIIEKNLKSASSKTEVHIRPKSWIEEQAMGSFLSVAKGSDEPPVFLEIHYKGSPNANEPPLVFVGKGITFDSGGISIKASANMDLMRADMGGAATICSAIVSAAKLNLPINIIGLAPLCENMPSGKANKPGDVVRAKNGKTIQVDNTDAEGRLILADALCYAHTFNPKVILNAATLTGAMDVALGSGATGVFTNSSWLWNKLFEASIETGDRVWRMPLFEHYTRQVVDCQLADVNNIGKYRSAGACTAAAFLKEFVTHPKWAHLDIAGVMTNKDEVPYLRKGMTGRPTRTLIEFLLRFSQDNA
Method in brief: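 For initial rates, enzyme was added to substrate plus inhibitor to start the reaction. For steady-state rates, enzyme was preincubated 15-20 min with inhibitor, then substrate was added. Double-reciprocal (Lineweaver-Burk) analysis was used.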

[3] = molecular target: Cytosol aminopeptidase (Sus scrofa) (UniProt P28839); test: Compound was evaluated for the inhibition of Leucine aminopeptidase from porcine kidney and the inhibition constant was determined after preincubating the enzyme and inhibitor
[4] = Compound was evaluated for the inhibition of Leucine aminopeptidase and the inhibition constant was determined after preincubating the enzyme and inhibitor

Compound: CC(C)CC(NC(=O)[C@H](C)[C@@H](N)Cc1ccccc1)C(=O)O (some centres not stated) [2-(3-Amino-2-methyl-4-phenyl-butyrylamino)-4-methyl-pentanoic acid]
- Ki (Cytosol aminopeptidase): 3.78 µM

Compound: CC(C)[C@H](NC(=O)OC(C)(C)C)C(=O)N[C@H](C(=O)N[C@@H](CC(=O)O)C(=O)O)C(C)C [2-[2-(2-tert-Butoxycarbonylamino-3-methyl-butyrylamino)-3-methyl-butyrylamino]-succinic acid] (Boc-Val-Val-Asp-OH)
- Ki [3]: 1400 µM

Compound: CC(C)C[C@H](NC(=O)[C@@H](O)[C@H](N)CC(C)C)C(=O)O [2-(3-Amino-2-hydroxy-5-methyl-hexanoylamino)-4-methyl-pentanoic acid]
- Ki [4]: 0.12 µM

Further lines, results first:

- Ki [1]: 0.89 µM
Compound: CC(C)CCNC(=O)[C@@H](NC(=O)[C@@H](NC(=O)[C@H](O)[C@@H](N)CC(C)C)C(C)C)C(C)C [3-Amino-2-hydroxy-5-methyl-hexanoic acid {2-methyl-1-[2-methyl-1-(3-methyl-butylcarbamoyl)-propylcarbamoyl]-propyl}-amide]

- Ki [2]: 681 µM
Compound: CC(C)C[C@@H](N)CC(=O)N[C@H](C(=O)N[C@H](C(=O)N[C@@H](CC(=O)O)C(=O)O)C(C)C)C(C)C [2-{2-[2-(3-Amino-5-methyl-hexanoylamino)-3-methyl-butyrylamino]-3-methyl-butyrylamino}-succinic acid]

- Ki [3]: 0.5 µM
Compound: CC(C)CCNC(=O)[C@H](O)[C@@H](N)Cc1ccccc1 [3-Amino-2-hydroxy-N-(3-methyl-butyl)-4-phenyl-butyramide]

- Ki [4]: 1.24 µM
Compound: CC(C)CC(N)C(O)C(=O)NC(C(=O)NC(CC(=O)O)C(=O)O)C(C)C (configuration not stated) [2-[2-(3-Amino-2-hydroxy-5-methyl-hexanoylamino)-3-methyl-butyrylamino]-succinic acid]
